A selection: hits, their analogues and other compounds. The true share with any hit is near 1.5%.
Rpn11 block – Rpn11 (human) deubiquitinase inhibition; O00487; human 26S proteasome, Ub4-pepOG fluorescence polarization; 20S core pre-blocked with epoxomicin; inhibition, % at 20 µM; hit rate 0.59% among 360,000; AID 588493;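 active = inhibition at 20 µM, scaled to each plate's controls, above about 33%, limit read from the data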
Target sequence (O00487 whole entry, looked up): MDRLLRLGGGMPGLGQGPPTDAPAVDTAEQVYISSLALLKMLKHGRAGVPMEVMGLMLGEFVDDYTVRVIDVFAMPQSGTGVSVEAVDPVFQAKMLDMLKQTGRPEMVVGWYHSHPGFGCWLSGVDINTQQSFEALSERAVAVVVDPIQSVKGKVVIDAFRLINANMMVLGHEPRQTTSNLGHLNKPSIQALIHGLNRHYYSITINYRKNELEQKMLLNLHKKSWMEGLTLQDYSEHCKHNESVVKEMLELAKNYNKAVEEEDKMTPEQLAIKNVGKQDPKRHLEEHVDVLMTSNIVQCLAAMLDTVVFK
HNF4A DNA FP – change in binding of human HNF4 alpha to DNA | HNF4a-FITC DNA binding, fluorescence polarization, 1 h | AID 1224865 | activity change, % at 10 µM | hit rate 0.3% among 360,000; in the data active = activity change above about 30%, passing the limit was not always enough
TPT1 inh – blocks Candida albicans tRNA 2'-phosphotransferase. AID 1962. inhibition, % at 5 µM. recombinant caTPT1, FP RNA substrate dephosphorylation. hit rate 0.81% among 300,000;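 active = inhibition above the mean of all tested compounds plus 3 SD, set per screening campaign, cut at about 24% in these data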
CSN inh – CSN deneddylation inhibition | Purified CSN, SCF-Nedd8-OG deneddylation, fluorescence polarization | hit rate 0.38% among 360,000 | inhibition, % at 12.5 µM | AID 651999;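 active = pattern-corrected inhibition above about 35%, with an unprinted fluorescence ratio check between 0.5 and 1.5, limit read from the data, passing the limit was not always enough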
Target sequence (Q92905 whole entry, looked up, one chain of several): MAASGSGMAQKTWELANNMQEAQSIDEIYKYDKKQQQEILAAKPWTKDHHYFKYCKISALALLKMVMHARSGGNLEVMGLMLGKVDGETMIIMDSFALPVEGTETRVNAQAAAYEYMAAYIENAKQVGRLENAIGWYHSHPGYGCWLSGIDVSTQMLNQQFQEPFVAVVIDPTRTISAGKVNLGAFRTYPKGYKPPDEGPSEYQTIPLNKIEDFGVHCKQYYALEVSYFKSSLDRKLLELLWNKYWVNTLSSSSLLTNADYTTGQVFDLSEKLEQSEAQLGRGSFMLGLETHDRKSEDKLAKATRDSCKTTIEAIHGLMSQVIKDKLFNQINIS
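Assay system: Purified human Csn5 enzyme expressed in HEK293T cells | Amount: Enzyme 0.24 nM | Measured by: Fluorescence polarization readout | Medium: Tris/NaCl/DTT buffer, pH 7.5 | Compound dosing: One concentration, 12.5 µM, 0.25% DMSO | Times: 90 min incubation of compound, enzyme and substrate at room temperature | Control set: no-enzyme wells high, enzyme-with-substrate wells low | Read-out: % inhibition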
caTPT1 confirm – confirmation of Candida albicans TPT1 inhibitors | AID 2149 | shares compounds with TPT1 inh | hit rate 74% among 2,400 | recombinant caTPT1, fluorescence polarization, RNase T1 coupled | inhibition, % at 5 µM;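 active = inhibition above the primary screen limit, the mean inhibition of all tested compounds plus 3 SD, cut at about 25% in these data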
RNase T1 counter – counter-screen for TPT1 inhibitors: inhibitors of Aspergillus oryzae RNase T1; shares compounds with TPT1 inh; hit rate 83% among 2,400; RNase T1 cleavage, fluorescence polarization, 1536-well; inhibition, % at 5 µM;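 active = inhibition above the solvent-only control well mean plus 3 SD, limit set per screening run, cut at about 23% in these data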;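 also: inhibitors block cleavage so intact labeled substrate keeps polarization high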
Of the large screens only hits and unclear results are named; the others gave an inactive call (follow-up assays come after a bar, where shown).

Cc1ccc(C(=O)O)cc1N1C(=O)c2cccc3c([N+](=O)[O-])ccc(c23)C1=O	none
CCc1ccccc1NC(=O)CN1CCN(CC(=O)NCc2ccc(Cl)cc2)CC1	none (no result: TPT1 inh)
C[N+](C)(C)CCN1C(=O)c2ccccc2C1=O	none (no result: Rpn11 block, TPT1 inh)
CCOC1=C2CN(S(=O)(=O)c3ccc(C)cc3)[C@H](c3ccccc3)C[C@H]2[C@H]2C(=O)N(c3ccccc3)C(=O)[C@H]2C1	none (no result: TPT1 inh)
Cc1cc(C(=O)Nc2cccc(C(=O)O)c2)c(C)o1	none
CCOC(=O)N1CCN(C(=O)CNS(=O)(=O)c2c(C)cc(C)cc2C)CC1	none
N#Cc1cc(NC(=O)c2ccc(F)cc2)c(=O)n2c1[nH]c1ccccc12	TPT1 inh 28.1 (no result: Rpn11 block, HNF4A DNA FP, CSN inh) | caTPT1 confirm 29.9 | RNase T1 counter 38.3
CC(=O)N1CCc2c(sc(NC(=O)c3cccc(N4C(=O)CCC4=O)c3)c2C(N)=O)C1	TPT1 inh 33 | caTPT1 confirm 41 | RNase T1 counter 56
COc1ccc(-c2cc(C3CCNCC3)[nH]n2)cc1	none
CC(=O)/C(N=Nc1cc(C)ccc1O)=C(\C)O	TPT1 inh 44 (not shown: Rpn11 block) | caTPT1 confirm 29 | RNase T1 counter 48
Cc1cc(SCC(=O)NCC2CCCO2)nc2ccccc12 (centres undefined)	TPT1 inh 29.9 (not shown: Rpn11 block) | caTPT1 confirm 55.2 | RNase T1 counter 67.4
N#Cc1c(N)sc2c1CCN(CCc1ccccc1)C2	TPT1 inh 75 (not shown: Rpn11 block) | caTPT1 confirm 71 | RNase T1 counter 82
CCCCN(C)CC(O)Cn1cc(/C=C/C(=O)c2ccc(C)cc2)c2ccccc21 (centres undefined)	Rpn11 block 46
CCCS(=O)(=O)NC(=O)C1(C)CCN(C(=O)C2(c3ccc(Cl)cc3)CCCC2)C1 (centres undefined)	none (no result: TPT1 inh)
NC(=O)COC(=O)c1ccc2noc(-c3ccccc3)c2c1	none
COc1ccc(CCn2c(C)cc(C(=O)COC(=O)c3ccc(NC(=O)CC#N)cc3)c2C)cc1	none (not shown: Rpn11 block)
CN(C)c1cccc(NC(=O)c2cccc3c(-c4ccc(F)c(F)c4)coc23)c1	none (no result: TPT1 inh)
OC(CN1CCCCC1)Cn1c2ccccc2c2ccccc21 (centres undefined)	none
O=C(O)c1ccccc1SCC(=O)N1CCc2ccccc21	TPT1 inh 139.2 | caTPT1 confirm inactive | RNase T1 counter inactive
Cc1noc(/C=C/c2cccnc2)c1[N+](=O)[O-]	none
O=C(/C=C/c1cn(CC(O)CN2CCCCC2)c2ccccc12)c1cccs1 (centres undefined)	TPT1 inh 64.5 (not shown: Rpn11 block) | caTPT1 confirm 65.2 | RNase T1 counter 72.1
Cc1cccc(/N=C/c2sc3ccccc3c2O)n1	TPT1 inh 85 | caTPT1 confirm 29 | RNase T1 counter 40
O=C(O)c1cc(-c2ccc(/C=C3/SC(=S)N(Cc4ccccc4)C3=O)o2)ccc1Cl	none (not shown: Rpn11 block, TPT1 inh)
N#C/C(=C\c1ccc(N2CCCCC2)o1)C(=O)Nc1cccc(Br)c1	TPT1 inh 167.8 (not shown: Rpn11 block) | caTPT1 confirm 190.8 | RNase T1 counter 172.0
Cc1c(C)c2ccc(OCC(=O)NCc3ccccn3)cc2oc1=O	CSN inh 72
Cc1ccc(/C=C2\Sc3ccccc3C2=O)s1	TPT1 inh 44 | caTPT1 confirm 58 | RNase T1 counter 70
C=CCNc1nc(N)c([N+](=O)[O-])c(Nc2cccc(Cl)c2)n1	TPT1 inh 36.3 | caTPT1 confirm inactive | RNase T1 counter inactive
C[C@@]12CC(=O)NC1N(C(=O)c1cccc(C(F)(F)F)c1)C(c1ccccc1OC(=O)c1cccc(C(F)(F)F)c1)C2 (some centres undefined)	none
COc1ccc(/C=N/Nc2ccc(C(F)(F)F)cc2[N+](=O)[O-])cc1	TPT1 inh 62 | caTPT1 confirm inactive | RNase T1 counter inactive
Cc1cccc(C(P(=O)(c2ccccc2)c2ccccc2)P(=O)(c2ccccc2)c2ccccc2)n1	none
Cc1c(CCC(=O)O)c(=O)n2c([nH]c3ccccc32)c1C#N	none
Oc1c(C=Nc2cccc3cccnc23)sc2ccccc12	TPT1 inh 172 (no result: Rpn11 block, HNF4A DNA FP, CSN inh) | caTPT1 confirm 152 | RNase T1 counter 138
S=c1[nH]nc(-c2ccco2)n1-c1ccccc1Cl	none
CC(=O)Nc1sc2c(c1-c1nc3ccccc3s1)CCN(C(C)C)C2	TPT1 inh 43 (not shown: Rpn11 block) | caTPT1 confirm 47 | RNase T1 counter 53
CN1CCN(Cn2cc(/C=C/C(=O)c3ccccc3)c3ccccc32)CC1	none
NNC(=O)[C@H](Cc1ccccc1)NC(=O)Nc1ccc2c(c1)OCCO2	none
CC(=O)c1ccc(C(=O)Nc2sc3c(c2C(N)=O)CCN(Cc2ccccc2)C3)cc1	TPT1 inh 132 (not shown: Rpn11 block) | caTPT1 confirm 140 | RNase T1 counter 141
CC[C@H](C)/C=C(C)/C=C/C(=O)Cc1cc(O)c(C)c(O)c1C=O	TPT1 inh 34 | caTPT1 confirm 31 | RNase T1 counter 41
CCN(CC)c1ccc(/C=C(/C#N)c2nc3ccccc3[nH]2)c(OC(C)C)c1	TPT1 inh 163.4 (not shown: Rpn11 block) | caTPT1 confirm 163.1 | RNase T1 counter 149.0
O=[N+]([O-])c1ccc(N2CCCCC2)cc1N1CCOCC1	TPT1 inh 25.3 | caTPT1 confirm inactive | RNase T1 counter inactive
COc1ccc(C2=C/C(=C\c3cccc(OC(C)=O)c3)C(=O)O2)cc1	TPT1 inh 35.5 | caTPT1 confirm 54.9 | RNase T1 counter 67.6
C=C(C)c1cccc(C(C)(C)NC(=O)NCC2CCCO2)c1 (centres undefined)	TPT1 inh 24.6 | caTPT1 confirm inactive | RNase T1 counter inactive
O=C(O)c1ccc(N/N=C/C2=C(N3CCOCC3)C(=C\c3ccccc3)/CC2)cc1	HNF4A DNA FP 35.1, TPT1 inh 100.7 (not shown: Rpn11 block) | caTPT1 confirm 119.1 | RNase T1 counter 124.0
CC(=O)c1ccc(OCCCC(=O)NCCc2ccc(C(F)(F)F)cc2)cc1	none
CCOc1ccc(/C=C/C(=O)c2cc(Br)ccc(=O)c2O)cc1	TPT1 inh 24.4 | caTPT1 confirm 31.5 | RNase T1 counter 41.3
Cc1ccc(NC(=O)COc2ccc3c(c2)OCO3)c(Cl)c1	none (no result: TPT1 inh)
CN(CC(=O)Nc1cccc(F)c1)C(=O)c1ccc(S(=O)(=O)N2CCCC2)cc1	none (no result: TPT1 inh)
COc1cc(C#Cc2ccc3cc(CCO)oc(=O)c3c2)cc(OC)c1	none (no result: TPT1 inh)
O=C(NN=Cc1c(O)ccc2ccccc12)c1ccc2c(c1)OCO2	none (no result: TPT1 inh)
N#Cc1c(Sc2ncc(C(F)(F)F)cc2Cl)nsc1C/C=N\OCc1ccccc1Br	TPT1 inh 55 (not shown: Rpn11 block) | caTPT1 confirm 35 | RNase T1 counter 37
COc1ccc(OC)c(/C=C2/Sc3ccccc3C2=O)c1	TPT1 inh 111 (not shown: Rpn11 block) | caTPT1 confirm 101 | RNase T1 counter 102
O=C1/C(=C/c2ccccc2)Nc2ccccc21	TPT1 inh 63 (not shown: Rpn11 block) | caTPT1 confirm 64 | RNase T1 counter 70
COc1ccc(-c2csc(NC(=O)CCNC(=O)c3ccco3)n2)cc1	none (no result: TPT1 inh)
CCC(CC)C(=O)c1c[nH]c(C(=O)NCc2ccco2)c1	none
O=C1CC(=O)N(CCc2ccccc2)C(=O)N1CCc1ccccc1	TPT1 inh 40.1 | caTPT1 confirm inactive | RNase T1 counter inactive
Cc1nc2c(=O)[nH]n(C)c2nc1C	none (no result: TPT1 inh)
COC(=O)C1=C(C)NC(=O)NC1c1ccc(N2CCC(c3ccccc3)=N2)cc1 (centres undefined)	none

High-throughput results deposited in PubChem BioAssay by several laboratories.
